Data taken from ChEMBL document CHEMBL1134139, “Synthesis and biological activity of novel macrocyclic antifungals. modification of the tyrosine moiety of the lipopeptidolactone FR901469” (2001).
In brackets after ≈: the same amount, converted by molar mass. Numbered stars: 1 amine (or outer) side, 2 acyl side, 3 side chain; on linkers, the order of the positions; unused ones are H or OH. Bridge positions count the residues as written; N and C are the ends. Square brackets hold non-standard residues; d marks the D form. Peptide text beside a SMILES is read from it. ξ: configuration not given here. X2 = O=C(CCC(=O)N1CCNCC1)Nc1cc(C[C@H](N[*:1])C(=O)[*:2])ccc1O; X3 = O=C(O)CCC(=O)Nc1cc(C[C@H](N[*:1])C(=O)[*:2])ccc1O; Gln(3R-OH) = NC(=O)C[C@@H](O)[C@H](N)C(=O)O; X1 = CCCCCCCCCCCCC[C@H](CC(=O)[*:1])O[*:2]; Pro(3S-OH) = O=C(O)[C@H]1NCC[C@@H]1O; Hyp = O=C(O)[C@@H]1C[C@@H](O)CN1; Orn = NCCC[C@H](N)C(=O)O; ξA = CC(N)C(=O)O

Tests used:
Mus musculus [1] = assay: Compound was evaluated in vivo for antifungal activity and efficacy in disseminated murine candidiasis was determined; format: functional
Candida albicans [2] = assay: In vitro antifungal activity against Candida albicans FP633 by broth microdilution method; format: functional
Procedure, shortened: (§1)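 Broth microdilution run to NCCLS M27-A guidelines. MIC read per that standard.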

Candida albicans [3] = assay: In vitro antifungal activity against Candida albicans 13004 by broth microdilution method; format: functional; procedure, shortened: as §1
Aspergillus fumigatus [4] = assay: In vitro antifungal activity against Aspergillus fumigatus 8004 by broth microdilution method; format: functional; procedure, shortened: as §1
Mus musculus [5] = species on record: Mus musculus; assay: Ability to hemolyze ICR mouse RBCs at 1 mg/mL using microtiter red blood cell hemolysis assay.
Aspergillus fumigatus [6] = assay: In vitro antifungal activity against Aspergillus fumigatus FP1305 by broth microdilution method; format: functional; procedure, shortened: as §1

Row | Structure (SMILES) | ED50 (Mus musculus [1]) [mg/kg] | MIC (Candida albicans [2]) [µg/mL] | MIC (Candida albicans [3]) [µg/mL] | MIC (Aspergillus fumigatus [4]) [µg/mL] | Hemolytic activity (Mus musculus [5]) [%] | MIC (Aspergillus fumigatus [6]) [µg/mL]
1 | C[C@@H]1[C@H](O)[C@@H](C)/C=C/C=C/C=C/C=C/C=C/C=C/C=C/[C@H](O[C@@H]2O[C@H](C)[C@@H](O)[C@H](N)[C@@H]2O)C[C@@H]2O[C@](O)(C[C@@H](O)C[C@@H](O)[C@H](O)CC[C@@H](O)C[C@@H](O)CC(=O)O[C@H]1C)C[C@H](O)[C@H]2C(=O)O [AMPHOTERICIN B] | 0.132 |  |  |  |  | 
2 | OC(Cn1cncn1)(Cn1cncn1)c1ccc(F)cc1F [FLUCONAZOLE] | > 20 |  |  |  |  | 
3 | CCCCCCCCCCCCC[C@H](CC(=O)N[C@@H](C(=O)N[C@H](C)C(=O)N[C@@H](Cc1ccc(OCC(=O)N(C)C)cc1)C(=O)N[C@H](C(=O)N1C[C@H](O)C[C@H]1C(=O)N[C@@H](C(=O)N[C@H](C(=O)N1CC[C@H](O)[C@H]1C(=O)N[C@H](C(=O)NCC(=O)N[C@@H](C(N)=O)[C@@H](C)O)[C@H](O)CC(N)=O)[C@@H](C)O)[C@@H](C)O)C(C)C)[C@@H](C)O)OC(=O)[C@@H](C)CCCN |  | 0.5 (≈ 0.306 µM) | 1 (≈ 0.612 µM) | 1 (≈ 0.612 µM) | 85 | 0.25 (≈ 0.153 µM)
4 | CCCCCCCCCCCCC[C@@H]1CC(=O)N[C@@H]([C@@H](C)O)C(=O)NC(C)C(=O)N[C@@H](Cc2ccc(O)c(NC(=O)CCC(=O)N3CCNCC3)c2)C(=O)N[C@@H](C(C)C)C(=O)N2C[C@H](O)C[C@H]2C(=O)N[C@@H]([C@@H](C)O)C(=O)N[C@@H]([C@@H](C)O)C(=O)N2CC[C@H](O)[C@H]2C(=O)N[C@@H]([C@H](O)CC(N)=O)C(=O)NCC(=O)N[C@@H]([C@@H](C)O)C(=O)N[C@@H](CCCN)C(=O)O1 (stereo partly drawn) (T[ξA][X2]V[Hyp]TT[Pro(3S-OH)][Gln(3R-OH)]GT[Orn]; linker N-C via X1) | 0.97 | 1 (≈ 0.582 µM) | 1 (≈ 0.582 µM) | 1 (≈ 0.582 µM) | 46 | 0.5 (≈ 0.291 µM)
5 | CCCCCCCCCCCCC[C@H](CC(=O)N[C@@H](C(=O)N[C@H](C)C(=O)N[C@@H](Cc1ccc(O)c(NC(=O)C[C@H](N)C(=O)O)c1)C(=O)N[C@H](C(=O)N1C[C@H](O)C[C@H]1C(=O)N[C@@H](C(=O)N[C@H](C(=O)N1CC[C@H](O)[C@H]1C(=O)N[C@H](C(=O)NCC(=O)N[C@@H](C(N)=O)[C@@H](C)O)[C@H](O)CC(N)=O)[C@@H](C)O)[C@@H](C)O)C(C)C)[C@@H](C)O)OC(=O)[C@@H](C)CCCN | 0.8 | 0.5 (≈ 0.298 µM) | 1 (≈ 0.595 µM) | 0.5 (≈ 0.298 µM) | 75 | 0.25 (≈ 0.149 µM)
6 | CCCCCCCCCCCCC[C@H](CC(=O)N[C@@H](C(=O)N[C@H](C)C(=O)N[C@@H](Cc1ccc(O)c(NC(=O)[C@H](N)CO)c1)C(=O)N[C@H](C(=O)N1C[C@H](O)C[C@H]1C(=O)N[C@@H](C(=O)N[C@H](C(=O)N1CC[C@H](O)[C@H]1C(=O)N[C@H](C(=O)NCC(=O)N[C@@H](C(N)=O)[C@@H](C)O)[C@H](O)CC(N)=O)[C@@H](C)O)[C@@H](C)O)C(C)C)[C@@H](C)O)OC(=O)[C@@H](C)CCCN |  | 1 (≈ 0.605 µM) | 2 (≈ 1.21 µM) | 2 (≈ 1.21 µM) | 84 | 0.5 (≈ 0.303 µM)
7 | CCCCCCCCCCCCC[C@@H]1CC(=O)N[C@@H]([C@@H](C)O)C(=O)N[C@@H](C)C(=O)N[C@@H](Cc2ccc(O)c(NC(=O)CCC(=O)O)c2)C(=O)N[C@@H](C(C)C)C(=O)N2C[C@H](O)C[C@H]2C(=O)N[C@@H]([C@@H](C)O)C(=O)N[C@@H]([C@@H](C)O)C(=O)N2CC[C@H](O)[C@H]2C(=O)N[C@@H]([C@H](O)CC(N)=O)C(=O)NCC(=O)N[C@@H]([C@@H](C)O)C(=O)N[C@@H](CCCN)C(=O)O1 (TA[X3]V[Hyp]TT[Pro(3S-OH)][Gln(3R-OH)]GT[Orn]; linker N-C via X1) |  | 0.5 (≈ 0.303 µM) | 1 (≈ 0.606 µM) | 0.5 (≈ 0.303 µM) | 79 | 0.25 (≈ 0.152 µM)
8 | CCCCCCCCCCCCC[C@H](CC(=O)N[C@H](C(=O)N[C@H](C)C(=O)N[C@@H](Cc1ccc(OCC(=O)NCCN)cc1)C(=O)N[C@H](C(=O)N1C[C@H](O)C[C@H]1C(=O)N[C@H](C(=O)N[C@H](C(=O)N1CC[C@H](O)[C@H]1C(=O)N[C@H](C(=O)NCC(=O)N[C@H](C(N)=O)[C@@H](C)O)[C@H](O)CC(N)=O)[C@@H](C)O)[C@@H](C)O)C(C)C)[C@@H](C)O)OC(=O)[C@@H](C)CCCN.Cl |  | 1 | 1 | 1 | 45 | 0.5
